For assay [1], the system named is Trypanosoma brucei. Put plainly: Evaluated for antiparasitic activity against brucei trypomastigotes. The format is functional. The note with it: read-out: ED50 (the source's name). The gist of the method: (§1)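 T. brucei S427 bloodstream trypomastigotes in HMI-18 + 20% HIFCS, seeded at 2 × 10⁵/mL mixed with equal volume of compound. Compound given as a 3-fold dilution series from 30 µM top, triplicate, 3 days at 37 °C, 5% CO₂. Growth measured by tetrazolium colorimetric assay on day 3 and expressed as % inhibition versus untreated control. Pentamidine serves as positive control.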

In assay [2] the test system is Leishmania donovani. Put plainly: Evaluated for antiparasitic activity against Leishmania donovani. The assay is classed as functional. A digest of the protocol: (§2)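 L. donovani (strain MHOM/ET/67/L82) amastigotes from hamster passage, used to infect starch-elicited peritoneal macrophages from female CD1 mice (4 × 10⁴/well, RPMI-1640 + 10% HIFCS) at 10:1 after 24 h adherence. Drug given as a 3-fold dilution series, top concentration ~30 µM, quadruplicate, 5 days. Read-out is % macrophages cleared of amastigotes versus untreated control. Sodium stibogluconate serves as control.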

For the next assay, the system named is K562. In words: Tested for cytotoxicity in human K562 cells. The note with it: read-out: ID50 (the source's name). The assay is classed as functional. The gist of the method: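 K562 human CML cells in RPMI + 10% fetal calf serum at 37 °C, 5% CO₂, humidified. Exposed to compound for 5 days. Viability read by the semi-automated NCI MTT-type (Mosmann) tetrazolium assay, run by an external institute.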

For assay [3], the system named is Leishmania donovani. Put plainly: Compound is evaluated for antiparasitic activity against Leishmania donovani. The assay is classed as functional. A digest of the protocol:
as §2

In assay [4] the test system is Trypanosoma brucei. In words: Evaluated for antiparasitic activity against brucei trypomastigotes; NA is Not active. The assay is classed as functional, organism-based. The gist of the method: as §1
Assay [5] concerns Trypanosoma cruzi. In words: Evaluated for antiparasitic activity against Trypanosoma cruzi amastigotes; NA is Not active. The assay is classed as functional, organism-based. The gist of the method:
(§3)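 T. cruzi (strain MHOM/BR/OO/Y) trypomastigotes, MDCK-derived, used to infect starch-elicited peritoneal macrophages from female CD1 mice (4 × 10⁴/well, RPMI-1640 + 10% HIFCS) at 5:1 after 24 h. Drug given as a 3-fold dilution series up to ~30 µM, quadruplicate, 3 days. Activity is scored as % macrophages cleared of amastigotes relative to untreated control. Nifurtimox serves as control.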

Assay [6] relates to Leishmania donovani. Put plainly: Evaluated for antiparasitic activity against Leishmania donovani; NA is Not active. The assay is classed as functional, organism-based. A digest of the protocol:
as §2

Assay [7] relates to Trypanosoma cruzi. In words: Compound is evaluated for antiparasitic activity against Trypanosoma cruzi. The format is functional. A digest of the protocol: as §3
The test system of assay [8] is Trypanosoma cruzi. Put plainly: Compound is evaluated for antiparasitic activity against Trypanosoma cruzi amastigotes. The format is functional. A digest of the protocol: as §3
The subject of assay [9] is Trypanosoma cruzi. In words: Compound is evaluated for antiparasitic activity against Trypanosoma cruzi amastigotes. The assay is classed as functional. The gist of the method:
as §3

Assay [10] deals with Trypanosoma brucei. Put plainly: Compound is evaluated for antiparasitic brucei trypomastigotes percent inhibition is given in parentheses. The format is functional. The conditions noted are these: read-out: ED50 (the source's name). A digest of the protocol:
as §1

The source of these data is ChEMBL document CHEMBL1132941, “Structure-activity study on the in vitro antiprotozoal activity of glutathione derivatives” (2000).

Active and inactive are the calls of the source. The rule behind the calls is not given here.

With `CCCOC(=O)CNC(=O)C(CSc1ccc([N+](=O)[O-])cc1[N+](=O)[O-])NC(=O)CCC(NC(=O)OCc1ccccc1)C(=O)OCCC` (stereo not given), in the assay with Trypanosoma brucei [1], the EC50 was found to be 6 µM. The ED50 in the assay on Leishmania donovani [2] was greater than 30 µM. Further, the IC50 in the assay on K562 amounted to 17.6 µM.
`COC(=O)CNC(=O)C(CSCc1ccc(Br)cc1)NC(=O)CCC(N)C(=O)OC` (stereo not given): in the assay on Leishmania donovani [3], the Inhibition (commonly the drop in the measured response relative to a control, in per cent) stood at 8.7%. For the same compound, the NA entry in the assay on Trypanosoma brucei [4] and with Trypanosoma cruzi [5] was “inactive” in each case. The IC50 with K562 is greater than 50 µM.
In the case of `NC(=O)CNC(=O)C(CSCc1ccc(Br)cc1)NC(=O)CCC(NC(=O)OCc1ccccc1)C(=O)O` (stereo not given), the NA result in the assay with Leishmania donovani [6], in the assay on Trypanosoma brucei [4] and with Trypanosoma cruzi [5] was “inactive” in each case. Moreover, the IC50 in the assay with K562 is greater than 50 µM.
`NC(=O)CNC(=O)C(CSCc1ccc(Br)cc1)NC(=O)CCC(NC(=O)OCc1ccccc1)C(N)=O` (stereo not given): the EC50 in the assay with Trypanosoma brucei [1] is greater than 30 µM. Further, the NA entry with Leishmania donovani [6] and in the assay on Trypanosoma cruzi [5] was “inactive” throughout. In the assay on K562, the IC50 is greater than 50 µM.
Regarding `O=C(CCC(NC(=O)OCc1ccccc1)C(=O)OC1CCCCC1)NC(CSc1ccc([N+](=O)[O-])cc1[N+](=O)[O-])C(=O)NCC(=O)OC1CCCCC1` (stereo not given), the EC50 with Trypanosoma brucei [1] stood at 0.19 µM. The compound also gave an ED50 with Trypanosoma cruzi [7] of 3 µM. Moreover, the IC50 in the assay with K562 was 15.9 µM.
Compound `COC(=O)CNC(=O)C(CSCc1ccc(Br)cc1)NC(=O)CCC(NC=O)C(=O)OC` (stereo not given) came in with an Inhibition with Trypanosoma cruzi [8] of 12%. Further, the NA result in the assay on Leishmania donovani [6] and in the assay with Trypanosoma brucei [4] was “inactive” in each case. The IC50 in the assay with K562 was greater than 50 µM.
As for `CCCCOC(=O)CNC(=O)C(CSCc1ccc(Br)cc1)NC(=O)CCC(NC(=O)OCc1ccccc1)C(=O)OCCCC` (stereo not given), in the assay on Trypanosoma brucei [1], the EC50 came to 1.9 µM. For the same compound, the Inhibition with Leishmania donovani [3] turned out to be 68%. In the assay with K562, the IC50 was determined as 16.7 µM.
For the compound `CCCCCCOC(=O)CNC(=O)C(CSc1ccc([N+](=O)[O-])cc1[N+](=O)[O-])NC(=O)CCC(NC(=O)OCc1ccccc1)C(=O)OCCCCCC` (stereo not given), the EC50 in the assay with Trypanosoma brucei [1] came to 5.8 µM. The ED50 in the assay on Trypanosoma cruzi [7] was less than 50 µM; in the assay on Leishmania donovani [2] it was greater than 50 µM. For the same compound, the IC50 with K562 is greater than 50 µM.
Turning to `NC(=O)CNC(=O)C(CSCc1ccc(Br)cc1)NC(=O)CCC(N)C(=O)O` (stereo not given), the EC50 in the assay with Trypanosoma brucei [1] was less than 30 µM. For the same compound, the NA entry in the assay with Leishmania donovani [6] and with Trypanosoma cruzi [5] was “inactive” each time. In addition, the IC50 in the assay with K562 is greater than 50 µM.
With `COC(=O)CNC(=O)C(CSCc1ccc(Br)cc1)NC(=O)CCC(NC(=O)OCc1ccccc1)C(=O)O` (stereo not given), the NA result with Leishmania donovani [6], in the assay with Trypanosoma brucei [4] and in the assay with Trypanosoma cruzi [5] was “inactive” in each case. Moreover, the IC50 with K562 is greater than 50 µM.
On to `CC(=O)NC(CCC(=O)NC(CSCc1ccc(Br)cc1)C(=O)NCC(=O)O)C(=O)O` (stereo not given), for which the EC50 in the assay on Trypanosoma brucei [1] was greater than 30 µM. The NA entry in the assay with Leishmania donovani [6] and in the assay on Trypanosoma cruzi [5] was “inactive” each time. Further, the IC50 in the assay with K562 was greater than 50 µM.
Consider `COC(=O)CNC(=O)C(CSC(=O)OCc1ccccc1)NC(=O)CCC(NC(=O)OCc1ccccc1)C(=O)OC` (stereo not given), for which the EC50 in the assay on Trypanosoma brucei [1] was determined as 17 µM. In addition, the IC50 with K562 was determined as 1.26 µM.
In turn, `CCCCCCCCOC(=O)CNC(=O)C(CSc1ccc([N+](=O)[O-])cc1[N+](=O)[O-])NC(=O)CCC(NC(=O)OCc1ccccc1)C(=O)OCCCCCCCC` (stereo not given) yielded an ED50 in the assay with Leishmania donovani [2] greater than 50 µM. Further, the IC50 in the assay on K562 turned out to be 24.7 µM.
For the compound `O=CNC(CCC(=O)NC(CSCc1ccc(Br)cc1)C(=O)NCC(=O)O)C(=O)O` (stereo not given), the Inhibition in the assay with Trypanosoma cruzi [9] was 11%. Also, the NA result with Leishmania donovani [6] and in the assay with Trypanosoma brucei [4] was “inactive” each time. For the same compound, the IC50 with K562 is greater than 50 µM.
Take `NC(=O)CNC(=O)C(CSCc1ccc(Br)cc1)NC(=O)CCC(N)C(N)=O` (stereo not given): the Inhibition in the assay with Leishmania donovani [3] was found to be 4%. For the same compound, the NA entry in the assay with Trypanosoma brucei [4] and in the assay with Trypanosoma cruzi [5] was “inactive” each time. The IC50 in the assay with K562 was greater than 50 µM.
As to `COC(=O)CNC(=O)C(CSCc1ccc(Br)cc1)NC(=O)CCC(N)C(=O)O` (stereo not given), in the assay with Trypanosoma brucei [1], the EC50 was greater than 30 µM. For the same compound, the NA entry with Leishmania donovani [6] and with Trypanosoma cruzi [5] was “inactive” throughout. Moreover, the IC50 in the assay with K562 is greater than 50 µM.
With `O=C(O)CNC(=O)C(CSCc1ccc(Br)cc1)NC(=O)CCC(NC(=O)OCc1ccccc1)C(=O)O` (stereo not given), in the assay on Trypanosoma brucei [1], the EC50 is greater than 30 µM. The NA entry in the assay on Leishmania donovani [6] and in the assay with Trypanosoma cruzi [5] was “inactive” throughout. Further, the IC50 in the assay on K562 is greater than 50 µM.
Consider `COC(=O)CNC(=O)C(CSc1ccc([N+](=O)[O-])cc1[N+](=O)[O-])NC(=O)CCC(NC(=O)OCc1ccccc1)C(=O)OC` (stereo not given), for which, in the assay on Trypanosoma brucei [1], the EC50 is 16.2 µM. In addition, the ED50 with Leishmania donovani [2] is greater than 30 µM. Also, in the assay on K562, the IC50 worked out at 23.4 µM.
Regarding `N[C@@H](CCC(=O)N[C@@H](CSCc1ccc(Br)cc1)C(=O)NCC(=O)O)C(=O)O`, the EC50 with Trypanosoma brucei [1] was greater than 30 µM. Further, the NA entry in the assay on Leishmania donovani [6] and with Trypanosoma cruzi [5] was “inactive” throughout. For the same compound, the IC50 with K562 was greater than 50 µM.
For the compound `CCCCOC(=O)CNC(=O)C(CSc1ccc([N+](=O)[O-])cc1[N+](=O)[O-])NC(=O)CCC(NC(=O)OCc1ccccc1)C(=O)OCCCC` (stereo not given), in the assay on Trypanosoma brucei [1], the EC50 was determined as 1.07 µM. In addition, in the assay on Leishmania donovani [2], the ED50 was greater than 30 µM. Further, the IC50 with K562 stood at 21.8 µM.
In the case of `COC(=O)CNC(=O)C(CSC(=O)OCc1ccccc1)NC(=O)CCC(NC(C)=O)C(=O)OC` (stereo not given), in the assay with Trypanosoma brucei [1], the EC50 is 3.2 µM. The IC50 in the assay with K562 is greater than 50 µM.
For the compound `COC(=O)CNC(=O)C(CSCc1ccc(Br)cc1)NC(=O)CCC(NC(=O)OCc1ccccc1)C(=O)OC` (stereo not given), the IC50 in the assay on K562 was found to be 16.7 µM. The EC50 in the assay with Trypanosoma brucei [10] is greater than 30 µM.
